ChEMBL document CHEMBL1128547, “Selective inhibitors of Candida albicans dihydrofolate reductase: activity and selectivity of 5-(arylthio)-2,4-diaminoquinazolines” (J Med Chem, 1995)
In brackets after ≈: the same amount, converted by molar mass.

What was measured:
[1] = tested on: Candida albicans; experiment: Minimum inhibitory concentration required to inhibit Candida albicans (in vitro); assay type: functional
Method in brief: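 Broth dilution in defined medium (NH4Cl, K2HPO4, MgSO4, sodium citrate, PIPES, biotin, glucose; pH 7.1), strain P712 from frozen log-phase stocks. Inoculum 4500 CFU per 3 mL tube, final drug 50–0.01 μg/mL, or microtiter wells (0.05 mL) with 4-fold dilutions. 28 °C, 160 rpm, 20–24 h.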

[2] = tested on: Candida albicans; experiment: Ratio of I50 evaluated for inhibition of DHFR in humans to Candida albicans
Method in brief: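 Selectivity index is the human DHFR I50 divided by the C. albicans DHFR I50. The C. albicans enzyme (E. coli-expressed, 0.2 nM) was run in 0.1 M imidazole chloride, pH 6.4. Recombinant human enzyme (2 nM) was run in 50 mM Sorenson's phosphate, pH 7.0. Enzyme, NADPH and inhibitor were preincubated 2 min before substrate was added. I50 came from linear regression of % inhibition of steady-state velocity vs log concentration.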

Compound | MIC [1] [µg/mL] | Selectivity index [2]
Nc1nc(N)c2c(Sc3ccc(O)cc3)cccc2n1 | 10 (≈ 35.2 µM) | 5
COc1cc(Cc2cnc(N)nc2N)cc(OC)c1OC [TRIMETHOPRIM] | > 50 | –
N#Cc1ccc(Sc2cccc3nc(N)nc(N)c23)cc1 | > 50 | 100
CC(C)COc1ccc2nc(N)nc(N)c2c1Sc1ccc(C(C)(C)C)cc1 | 0.8 (≈ 2.02 µM) | 10
Nc1nc(N)c2c(Sc3ccc(C4CCCCC4)cc3)cccc2n1 | 1 (≈ 2.85 µM) | > 200
CC(C)c1ccc(Sc2cccc3nc(N)nc(N)c23)cc1 | 0.25 (≈ 0.805 µM) | –
Nc1nc(N)c2c(Sc3ccc(N4CCOCC4)cc3)cccc2n1 | > 50 | –
Nc1nc(N)c2c(Sc3ccc(Cl)cc3)cccc2n1 | 0.5 (≈ 1.65 µM) | –
COc1cc(NCc2ccc3nc(N)nc(N)c3c2C)cc(OC)c1OC [TRIMETREXATE] | > 50 | –
COc1ccc(Sc2cccc3nc(N)nc(N)c23)cc1OC | > 50 | 79
COc1ccccc1Sc1cccc2nc(N)nc(N)c12 | 10 (≈ 33.5 µM) | 4
CC(C)(C)c1ccc(Sc2c(N)ccc3nc(N)nc(N)c23)cc1 | 5 (≈ 14.7 µM) | –
CCCCCCc1ccc(Sc2cccc3nc(N)nc(N)c23)cc1 | 50 (≈ 142 µM) | –
CCN(CC)c1ccc(Sc2cccc3nc(N)nc(N)c23)cc1 | 2.5 (≈ 7.36 µM) | –
COc1ccc(Sc2cccc3nc(N)nc(N)c23)cc1 | 0.25 (≈ 0.838 µM) | –
Nc1nc(N)c2c(Sc3ccc(C(F)(F)F)cc3)cccc2n1 | 25 (≈ 74.3 µM) | 5

Compound | MIC [1] [µg/mL] | Selectivity index [2]
Nc1nc(N)c2c(Sc3ccccc3Cl)cccc2n1 | 1 (≈ 3.3 µM) | 2
Nc1nc(N)c2c(Sc3ccc(F)cc3)cccc2n1 | 0.25 (≈ 0.873 µM) | 40
Nc1nc(N)c2c(Sc3ccc([N+](=O)[O-])cc3)cccc2n1 | 50 (≈ 160 µM) | 100
Nc1nc(N)c2c(Sc3ccccc3)cccc2n1 | 0.05 (≈ 0.186 µM) | –
CC(C)(C)c1ccc(Sc2cccc3nc(N)nc(N)c23)cc1 | 0.1 (≈ 0.308 µM) | –
COc1ccc(OC)c(Cc2cnc3nc(N)nc(N)c3c2C)c1 [PIRITREXIM] | > 10 | –
CCC(C)(C)c1ccc(Sc2cccc3nc(N)nc(N)c23)cc1 | 10 (≈ 29.5 µM) | 10
Nc1ccc(Sc2cccc3nc(N)nc(N)c23)cc1 | 2.5 (≈ 8.82 µM) | 5
Nc1nc(N)c2c(Sc3ccc(Br)cc3)cccc2n1 | 0.25 (≈ 0.72 µM) | 100
Cc1ccc(Sc2cccc3nc(N)nc(N)c23)cc1 | 0.25 (≈ 0.885 µM) | –
CCc1nc(N)nc(N)c1-c1ccc(Cl)cc1 [PYRIMETHAMINE] | > 50 | –
COc1cc(Sc2cccc3nc(N)nc(N)c23)cc(OC)c1OC | 5 (≈ 13.9 µM) | –
CC(C)(C)c1ccc(Sc2c(C#N)ccc3nc(N)nc(N)c23)cc1 | > 5 | –
COc1cccc(Sc2cccc3nc(N)nc(N)c23)c1 | 0.25 (≈ 0.838 µM) | –
Nc1nc(N)c2c(Sc3cccc(Cl)c3)cccc2n1 | 0.5 (≈ 1.65 µM) | 6
CCOc1ccc2nc(N)nc(N)c2c1Sc1ccc(C(C)(C)C)cc1 | 1 (≈ 2.71 µM) | –
